Experimental data reported in ChEMBL document CHEMBL4689842, “EUbOPEN Chemogenomics Library wave 1” (2021).

System: Fibroblast
Assay: Multiplex assay against human fibroblast
Format: toxicity, cell-based
Summary of the method: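 Four dyes were applied at seeding to live cells: Hoechst33342, BioTracker Green Microtubule Cytoskeleton Dye, MitoTracker Red and Annexin V Alexa Fluor 680. Imaging after compound addition used a CQ1 microscope at 37°C and 5% CO2. CellPathfinder machine-learning gating then sorted cells into Hoechst high-intensity objects or normal cells, normal cells into healthy, pyknosed or fragmented nuclei, and pyknosed cells into mitotic or apoptotic, with tubulin, mitochondrial-mass and membrane-permeability phenotypes given as per cents of healthy-nucleus cells.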

[1] = 12 h, 1 µM, compound concentration 1 uM, replicate 1
[2] = 12 h, 1 µM, compound concentration 1 uM, replicate 2
[3] = 12 h, 10 µM, compound concentration 10 uM, replicate 1
[4] = 12 h, 10 µM, compound concentration 10 uM, replicate 2
[5] = 24 h, 1 µM, compound concentration 1 uM, replicate 1
[6] = 24 h, 1 µM, compound concentration 1 uM, replicate 2
[7] = 24 h, 10 µM, compound concentration 10 uM, replicate 1
[8] = 24 h, 10 µM, compound concentration 10 uM, replicate 2
[9] = 48 h, 1 µM, compound concentration 1 uM, replicate 1
[10] = 48 h, 1 µM, compound concentration 1 uM, replicate 2
[11] = 48 h, 10 µM, compound concentration 10 uM, replicate 1
[12] = 48 h, 10 µM, compound concentration 10 uM, replicate 2

CC(C)NC(=O)N1CC[C@H](NC2=Nc3cc(F)ccc3N(CC(F)F)c3ccc(Cl)cc32)C1
Population Apoptotic (%) [1]: 68% | Population Fragmented Nuclei (%) [1]: 27% | Population Healthy Nuclei (%) [1]: 30% | Population Hoechst High Intensity Objects (%) [1]: 12% | Population Membrane Permeable-Phenotype (%) [1]: 4% | Population Mitochondria Different-Phenotype (%) [1]: 4% | Population Mitotic Cells (%) [1]: 31% | Population Normal (%) [1]: 87% | Population Pyknosed Nuclei (%) [1]: 42% | Population Tubulin-Different-Phenotype (%) [1]: 14% | Total Cell Count [1]: 79 | Population Apoptotic (%) [2]: 33% | Population Fragmented Nuclei (%) [2]: 5% | Population Healthy Nuclei (%) [2]: 89% | Population Hoechst High Intensity Objects (%) [2]: 9% | Population Mitochondria Different-Phenotype (%) [2]: 18% | Population Mitotic Cells (%) [2]: 66% | Population Normal (%) [2]: 90% | Population Pyknosed Nuclei (%) [2]: 5% | Total Cell Count [2]: 293 | Population Apoptotic (%) [3]: 70% | Population Fragmented Nuclei (%) [3]: 29% | Population Healthy Nuclei (%) [3]: 40% | Population Hoechst High Intensity Objects (%) [3]: 13% | Population Membrane Permeable-Phenotype (%) [3]: 8% | Population Mitochondria Different-Phenotype (%) [3]: 21% | Population Mitotic Cells (%) [3]: 29% | Population Normal (%) [3]: 86% | Population Pyknosed Nuclei (%) [3]: 29% | Population Tubulin-Different-Phenotype (%) [3]: 89% | Total Cell Count [3]: 160 | Population Apoptotic (%) [4]: 0% | Population Fragmented Nuclei (%) [4]: 6% | Population Healthy Nuclei (%) [4]: 81% | Population Membrane Permeable-Phenotype (%) [4]: 13% | Population Mitochondria Different-Phenotype (%) [4]: 63% | Population Mitotic Cells (%) [4]: 100% | Population Pyknosed Nuclei (%) [4]: 11% | Population Tubulin-Different-Phenotype (%) [4]: 58% | Total Cell Count [4]: 62 | Population Apoptotic (%) [5]: 62% | Population Fragmented Nuclei (%) [5]: 21% | Population Healthy Nuclei (%) [5]: 40% | Population Hoechst High Intensity Objects (%) [5]: 9% | Population Membrane Permeable-Phenotype (%) [5]: 25% | Population Mitochondria Different-Phenotype (%) [5]: 6% | Population Mitotic Cells (%) [5]: 37% | Population Normal (%) [5]: 90% | Population Pyknosed Nuclei (%) [5]: 38% | Population Tubulin-Different-Phenotype (%) [5]: 22% | Total Cell Count [5]: 84 | Population Apoptotic (%) [6]: 50% | Population Fragmented Nuclei (%) [6]: 5% | Population Healthy Nuclei (%) [6]: 88% | Population Hoechst High Intensity Objects (%) [6]: 6% | Population Membrane Permeable-Phenotype (%) [6]: 6% | Population Mitochondria Different-Phenotype (%) [6]: 19% | Population Mitotic Cells (%) [6]: 50% | Population Normal (%) [6]: 93% | Population Pyknosed Nuclei (%) [6]: 5% | Population Tubulin-Different-Phenotype (%) [6]: 9% | Total Cell Count [6]: 281 | Population Apoptotic (%) [7]: 64% | Population Fragmented Nuclei (%) [7]: 32% | Population Healthy Nuclei (%) [7]: 45% | Population Hoechst High Intensity Objects (%) [7]: 13% | Population Membrane Permeable-Phenotype (%) [7]: 10% | Population Mitochondria Different-Phenotype (%) [7]: 46% | Population Mitotic Cells (%) [7]: 35% | Population Normal (%) [7]: 86% | Population Pyknosed Nuclei (%) [7]: 21% | Population Tubulin-Different-Phenotype (%) [7]: 92% | Total Cell Count [7]: 163 | Population Apoptotic (%) [8]: 83% | Population Fragmented Nuclei (%) [8]: 13% | Population Healthy Nuclei (%) [8]: 73% | Population Hoechst High Intensity Objects (%) [8]: 10% | Population Membrane Permeable-Phenotype (%) [8]: 6% | Population Mitochondria Different-Phenotype (%) [8]: 57% | Population Mitotic Cells (%) [8]: 16% | Population Normal (%) [8]: 90% | Population Pyknosed Nuclei (%) [8]: 13% | Population Tubulin-Different-Phenotype (%) [8]: 51% | Total Cell Count [8]: 75 | Population Apoptotic (%) [9]: 52% | Population Fragmented Nuclei (%) [9]: 17% | Population Healthy Nuclei (%) [9]: 58% | Population Hoechst High Intensity Objects (%) [9]: 12% | Population Membrane Permeable-Phenotype (%) [9]: 23% | Population Mitochondria Different-Phenotype (%) [9]: 2% | Population Mitotic Cells (%) [9]: 47% | Population Normal (%) [9]: 87% | Population Pyknosed Nuclei (%) [9]: 23% | Population Tubulin-Different-Phenotype (%) [9]: 20% | Total Cell Count [9]: 83 | Population Apoptotic (%) [10]: 33% | Population Fragmented Nuclei (%) [10]: 37% | Population Healthy Nuclei (%) [10]: 59% | Population Hoechst High Intensity Objects (%) [10]: 25% | Population Mitochondria Different-Phenotype (%) [10]: 3% | Population Mitotic Cells (%) [10]: 66% | Population Normal (%) [10]: 74% | Population Pyknosed Nuclei (%) [10]: 3% | Population Tubulin-Different-Phenotype (%) [10]: 33% | Total Cell Count [10]: 126 | Population Apoptotic (%) [11]: 62% | Population Fragmented Nuclei (%) [11]: 41% | Population Healthy Nuclei (%) [11]: 48% | Population Hoechst High Intensity Objects (%) [11]: 20% | Population Membrane Permeable-Phenotype (%) [11]: 15% | Population Mitochondria Different-Phenotype (%) [11]: 21% | Population Mitotic Cells (%) [11]: 37% | Population Normal (%) [11]: 80% | Population Pyknosed Nuclei (%) [11]: 10% | Population Tubulin-Different-Phenotype (%) [11]: 90% | Total Cell Count [11]: 190 | Population Apoptotic (%) [12]: 100% | Population Fragmented Nuclei (%) [12]: 24% | Population Healthy Nuclei (%) [12]: 74% | Population Hoechst High Intensity Objects (%) [12]: 7% | Population Membrane Permeable-Phenotype (%) [12]: 6% | Population Mitochondria Different-Phenotype (%) [12]: 1% | Population Mitotic Cells (%) [12]: 0% | Population Normal (%) [12]: 92% | Population Pyknosed Nuclei (%) [12]: 1% | Population Tubulin-Different-Phenotype (%) [12]: 56% | Total Cell Count [12]: 88
